STEP inh: STEP (human) phosphatase inhibition | inhibition, % at 20 µM | 360,000 compounds, 0.25% hits | recombinant STEP, OMFP fluorogenic substrate, fluorescence | AID 588621 | P54829;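 active means inhibition at 20 µM, scaled per plate between control wells, above about 37%, limit read from the data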;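 further: 0% = DMSO with enzyme and substrate and 100% = substrate only without enzyme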
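Test system: STEP tyrosine phosphatase / Reagent: OMFP at 25 µM / Doses: 20 µM, 1% DMSO / Read-out: percent inhibition scaled to no-enzyme and uninhibited-enzyme controls, plate-pattern corrected / Detection: FITC-channel fluorescence of OMFP product / Medium: Bis-Tris buffer pH 6.0, 2.5 mM DTT, 0.005% Tween 20 / Schedule: 20 min at room temperature, dark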
SUMO HTRF inh: inhibitors of human SUMOylation (UBC9); inhibition, % at 35 µM; 290,000 compounds, 0.36% hits; HTRF SUMOylation assay, SAE1/SAE2 + UBC9, in vitro; in the data active means inhibition above about 50%, passing the limit was not always enough; inconclusive means no clear call, values can overlap the other calls
Target sequence (P63279 whole entry, looked up): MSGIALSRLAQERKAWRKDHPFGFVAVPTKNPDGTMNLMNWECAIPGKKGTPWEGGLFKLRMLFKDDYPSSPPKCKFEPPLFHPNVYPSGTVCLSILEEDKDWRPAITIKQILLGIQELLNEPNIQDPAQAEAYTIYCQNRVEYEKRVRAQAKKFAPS
LMPTP block: blocks human LMPTP phosphatase. inhibition, % at 20 µM. 360,000 compounds, 0.22% hits. recombinant LMPTP-A, OMFP fluorogenic substrate, fluorescence intensity. AID 651560. P24666;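 active means compounds that cut the enzyme signal by at least half of the control window in the single-dose screen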;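 further: plate controls were DMSO wells with enzyme plus substrate for no effect and substrate without enzyme for full effect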
Target sequence (P24666 whole entry, looked up): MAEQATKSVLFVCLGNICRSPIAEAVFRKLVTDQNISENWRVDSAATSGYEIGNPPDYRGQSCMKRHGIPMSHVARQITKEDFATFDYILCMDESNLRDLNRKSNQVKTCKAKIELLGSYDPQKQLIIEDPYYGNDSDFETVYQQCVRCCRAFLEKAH
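test system = LMPTP-A | amount = 0.625 nM LMPTP-A final | reagent = fluorogenic phosphatase substrate OMFP at 400 µM final | incubation = 50 min at room temperature | benchmarks = no-enzyme low control, uninhibited high control | medium = Bis-Tris pH 6.0, DTT, detergent | signal = fluorescence intensity of OMFP turnover product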
Scp-1 inhibitor: inhibitors of human Scp-1 phosphatase; inhibition, % at 20 µM; 340,000 compounds, 0.88% hits; Recombinant Scp1, phosphopeptide, malachite green phosphate absorbance; Q9GZU7; AID 493091;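 active means inhibition above about 50% at 20 µM, limit read from the data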;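 further: plate controls were DMSO wells with enzyme for no effect and wells lacking enzyme for full effect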
Target sequence (Q9GZU7 76-261 limits assumed): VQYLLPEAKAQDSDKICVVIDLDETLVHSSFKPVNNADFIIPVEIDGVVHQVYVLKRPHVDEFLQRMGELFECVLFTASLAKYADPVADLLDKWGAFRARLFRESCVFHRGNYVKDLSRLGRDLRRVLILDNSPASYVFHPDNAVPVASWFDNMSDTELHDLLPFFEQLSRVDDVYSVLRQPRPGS
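System: SCP-1 catalytic domain; Reagent: Phospho 17-mer peptide substrate; Doses: one concentration, 20 µM, with 1.0% DMSO; Incubation: 45 min room-temperature reaction, 5 min colour, 30 min stabiliser; Signal: Phosphate-binding colour reagent, absorbance read at 630 nm.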
SUMO1-SIM PPI: modulators of human SUMO1-mediated protein-protein interactions. 360,000 compounds, 0.33% hits. inhibition, % at 20 µM. P63165. SUMO1 binding to a labelled peptide, TR-FRET, 1 h; in the data active means inhibition above about 37%
DNMT1 block: DNMT1 (human) enzyme inhibition. P26358. DNMT1 molecular beacon, Hinp1I cleavage, fluorescence. inhibition (reported as % activation of signal), % at 10 µM. 360,000 compounds, 0.83% hits. AID 588458; in the data active means inhibition above about 50%
* marks the source's active call; other numbers are inactive results; u = inconclusive; x = no result shown. Compounds with a hit are over-represented: about 1.9% of the library has one in this group of screens.

SMILES | STEP inh | SUMO HTRF inh | LMPTP block | Scp-1 inhibitor | SUMO1-SIM PPI | DNMT1 block
Cc1onc(-c2ccccc2Cl)c1C(=O)NC(=S)Nc1ccc(C(C)(C)C)cc1 | 5.0 | 15.7 | 3.2 | -7.8 | -4.2 | -2.7
Nc1nc(N)c2c(ccc3c2ccn3Cc2cccc([N+](=O)[O-])c2)n1 | 8.1 | x | 68.6* | x | 10.4 | -9.6
NC(=O)C1CCN(C(=S)c2ccc(-c3ccc(Br)cc3)o2)CC1 | 95.2* | 10.9 | -1.1 | -2.5 | -6.6 | -0.9
O=C(Nc1ccc(-n2nncc2-c2ccco2)cc1)c1cc2ccccc2oc1=O | 45.1* | x | 19.6 | 35.0 | 57.0* | 111.7*
N#Cc1c(-c2ccccc2)nc(SCC(=O)N(c2ccccc2)c2ccccc2)[nH]c1=O | -1.1 | 13.6 | 0.9 | -7.3 | 8.0 | -0.3
O=C1CSC(=S)N1/N=C/c1ccc(O)c(O)c1O | 14.6 | u | 64.9* | 52.9* | 10.3 | 3.7
O=C(Nc1ccc(-c2nc3ccccc3[nH]2)cc1)c1cccc(N2C(=O)CCC2=O)c1 | 1.0 | 64.8* | 5.2 | -5.7 | 2.3 | -7.8
O=C(NC1(O)C(=O)c2ccccc2C1=O)c1ccc(C(F)(F)F)cc1 | 1.6 | 89.5* | 3.7 | 3.1 | 6.9 | 60.7*
Nc1c(/C=C2/C=CC(=O)C(O)=C2)c(=O)nc2sc(CC(=O)N3CCOCC3)nn12 | 2.4 | x | 2.3 | 71.5* | -6.0 | 18.8
O=C(CN1C(=O)NC2(CCCC2)C1=O)NCCc1ccc(F)cc1 | 0.1 | x | -1.3 | -9.6 | 1.6 | -7.4
CCCCC/C=C\C/C=C\C/C=C\CCCCC(=O)O | -1.0 | x | 2.1 | 36.8 | 14.1 | 49.4
CC[n+]1c(/C=C2\Sc3ccccc3N2C)ccc2cccc(C)c21 | 13.6 | -14.1 | 80.8* | 3.9 | -116.9 | 19.1
c1ccc(-c2nc(NCc3cccnc3)c3ccccc3n2)cc1 | 0.6 | 4.2 | 57.5* | -4.4 | 5.6 | -2.9
O=C(CNC(=O)c1ccco1)NCC(=O)OCc1ccccc1Cl | -4.3 | 11.4 | -0.1 | -7.7 | 4.6 | 1.5
O=C(Cc1cccs1)N=Nc1c(O)[nH]c2ccccc12 | 2.2 | -20.6 | -0.6 | -4.1 | -22.0 | 0.1
Nc1nnc(SCCCC(=O)c2ccc(Br)cc2)s1 | 0.1 | 15.8 | -0.3 | 4.6 | 43.0* | 2.1
COCCCn1c(C(=O)N2CCOCC2)cc2c(=O)n3ccccc3nc21 | 0.3 | 52.0* | -0.6 | -2.0 | -7.9 | 3.9
O=C(NCCCN1CCOCC1)c1sc2cc([N+](=O)[O-])ccc2c1Cl | 93.4* | 1.8 | 3.1 | -1.0 | -25.8 | -9.7
Cc1cc2nc3c(=O)[nH]c(=O)[nH]c3nc2c([N+](=O)[O-])c1N | -9.0 | 75.6* | 10.0 | 72.5* | 100.0* | 110.5*
OC(c1ccc(-c2ccccc2)cc1)c1ncc(-c2ccccc2)[nH]1 (stereo not drawn) | -1.2 | x | 1.4 | x | 1.8 | -8.1
O=C(NCCCNC(=O)c1cnccn1)c1ccc(Cl)cc1 | -0.9 | 3.9 | -1.7 | -5.8 | 5.7 | 0.3
Cc1ccc2c(SCC(=O)NCc3ccco3)nc(-c3ccc(F)cc3)nc2c1 | 2.2 | 59.0* | -0.4 | 0.8 | -3.8 | 17.6
CC1=NOC(=O)/C1=C\c1ccc(-c2cccc(Cl)c2)o1 | 7.5 | 4.6 | 4.3 | -4.4 | 40.0* | 57.2*
O=C(Nc1ccccc1N1CCCCC1)c1ccc(-c2cccc(Cl)c2)o1 | -1.6 | 5.7 | 1.4 | -3.7 | 2.1 | 0.4
Cc1cc(C(=O)N/N=C/c2cc(N=Nc3ccccc3)ccc2O)n[nH]1 | 5.7 | -51.7 | 6.0 | 63.7* | -5.9 | 5.2
O=c1[nH]n2c(=O)c3c([nH]c2c1N=Nc1cccc(C(F)(F)F)c1)CCCC3 | 8.5 | -23.4 | 2.0 | -0.3 | 15.3 | 4.9
N#Cc1c(N2CCCCC2)nc(N)c2c(N)nc3c(c12)CC(CCl)O3 (stereo not drawn) | 1.2 | 18.1 | -0.1 | -3.5 | -8.8 | -7.9
O=C(O)COc1ccccc1C(Nc1cccnc1)c1cc(Cl)c2cccnc2c1O (stereo not drawn) | 4.4 | 77.3* | 22.8 | 11.2 | 16.2 | 4.4
